Data on eight compounds can be found in ChEMBL document CHEMBL2407024, “Antimicrobial activity of imidazo[1,5-a]quinoxaline derivatives with pyridinium moiety” (Eur J Med Chem, 2013).

Data set [1] concerns Pseudomonas aeruginosa. Nature of the data set: Bactericidal activity against Pseudomonas aeruginosa 9027 after 4 hrs. The class given is functional. The settings on record: Pseudomonas aeruginosa, 9027, 4 h. In short, it runs like this:
(§1)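 Tubes contained 1 mL test compound in nutrient agar, 5 to 500 per ml. Bacteria in normal saline broth (3 × 10⁵ cfu/ml, 1 mL) were added and held 4 h, then transferred onto meal-peptone agar plates and incubated at 37 °C. MBC is the dilution giving total cell death.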

The subject of data set [2] is Escherichia coli. As to the kind of experiment: Bactericidal activity against Escherichia coli F-50 after 4 hrs. The class given is functional. The settings on record: F-50, 4 h. In short, it runs like this: as §1
The subject of data set [3] is Bacillus cereus. Nature of the data set: Bactericidal activity against Bacillus cereus 8035 after 4 hrs. As to conditions: Bacillus cereus, 8035, 4 h. The class given is functional. The essentials:
as §1

The subject of data set [4] is Staphylococcus aureus. As to the kind of experiment: Bactericidal activity against Staphylococcus aureus 209p after 4 hrs. The class given is functional. The essentials:
as §1

Data set [5] deals with Escherichia coli. Nature of the data set: Antibacterial activity against Escherichia coli F-50 measured every 24 hrs for 5 days by conventional dilution method. The class given is functional. In short, it runs like this: (§2)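 Broth dilution in nutrient broth, inoculum 3 × 10⁵ cfu/ml. MIC is the lowest concentration showing no growth, read visually every 24 h over 5 days. Run alongside a positive growth control and standard drug controls. Tests in duplicate, repeated twice.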

The subject of data set [6] is Bacillus cereus. Nature of the data set: Antibacterial activity against Bacillus cereus 8035 measured every 24 hrs for 5 days by conventional dilution method. Format: functional. The essentials:
as §2

In data set [7] the test system is Staphylococcus aureus. Nature of the data set: Antibacterial activity against Staphylococcus aureus 209p measured every 24 hrs for 5 days by conventional dilution method. Format: functional. In short, it runs like this: as §2
Data set [8] relates to Pseudomonas aeruginosa. As to the kind of experiment: Antibacterial activity against Pseudomonas aeruginosa 9027 measured every 24 hrs for 5 days by conventional dilution method. The class given is functional. In short, it runs like this:
as §2

Data set [9] has as its system Candida albicans. Nature of the data set: Fungicidal activity against Candida albicans 885-653 after 6 hrs. Format: functional. The settings on record: 885-653, 6 h. The essentials:
(§3)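 Tubes of test compound (5 to 500 per ml, 1 mL in nutrient agar) with fungi were incubated at 26 °C for 6 h. Inocula were then prepared in Sabouraud dextrose broth and incubated at 26 °C. The fungicidal concentration is the one giving total cell death.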

The subject of data set [10] is Trichophyton mentagrophytes. Nature of the data set: Fungicidal activity against Trichophyton mentagrophytes after 6 hrs. Format: functional. The essentials:
as §3

Data set [11] relates to Aspergillus niger. Nature of the data set: Fungicidal activity against Aspergillus niger BKMF-1119 after 6 hrs. Format: functional. As to conditions: BKMF-1119, 6 h. In short, it runs like this: as §3
Data set [12] concerns Candida albicans. Nature of the data set: Antifungal activity against Candida albicans 885-653 measured every 24 hrs for 14 days by conventional dilution method. The class given is functional. The essentials: (§4)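 Dilution assay in Sabouraud dextrose broth, inoculum 2 × 10^3–4 cfu/ml. MIC is the lowest concentration with no visible growth after 14 days of incubation. Run alongside a positive growth control and standard drug controls. Tests in duplicate, repeated twice.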

Data set [13] has as its system Trichophyton mentagrophytes. As to the kind of experiment: Antifungal activity against Trichophyton mentagrophytes measured every 24 hrs for 14 days by conventional dilution method. The class given is functional. In short, it runs like this: as §4
Data set [14] deals with Aspergillus niger. Nature of the data set: Antifungal activity against Aspergillus niger BKMF-1119 measured every 24 hrs for 14 days by conventional dilution method. Format: functional. In short, it runs like this: as §4
Data set [15] can be described thus: Acute toxicity in ip dosed mouse. As to conditions: in vivo. The class given is organism-based. The essentials:
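Mice; each compound given at 5 dose levels, 10 animals per dose (n = 50 per compound). Animals observed for 72 h; toxicity expressed as average lethal dose (LD50) calculated from mortality across dose groups.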

Each structure is given as a SMILES string. In brackets after ≈: the same amount, converted by molar mass.

By MBC is commonly meant the lowest tested concentration that kills the bacteria rather than only halting them. Low readings indicate greater bactericidal potency, high ones weaker bactericidal potency. The term MIC denotes the lowest concentration that inhibits growth of the organism. Lower therefore signals a more susceptible organism. For the compound `CCn1cc(C(=O)O)c(=O)c2cc(F)c(N3CCNCC3)cc21` [NORFLOXACIN], the MBC in the data set on Pseudomonas aeruginosa [1] amounted to 5 µg/mL (≈ 15.7 µM); in the data set with Escherichia coli [2] it was 5 µg/mL (≈ 15.7 µM); in the data set on Bacillus cereus [3], 12.5 µg/mL (≈ 39.1 µM); in the data set on Staphylococcus aureus [4], 5 µg/mL (≈ 15.7 µM). The MIC against Escherichia coli [5] was determined as 1.5 µg/mL (≈ 4.7 µM); with Bacillus cereus [6], 7.8 µg/mL (≈ 24.4 µM); against Staphylococcus aureus [7], 2.42 µg/mL (≈ 7.58 µM); in the data set on Pseudomonas aeruginosa [8], 3 µg/mL (≈ 9.39 µM).
The MFC is the lowest tested concentration that kills the fungus rather than only halting it. For `CCCCCCCCCn1c(=O)c2c(-c3ccccc3)nc(-c3ccc[n+](Cc4ccccc4)c3)n2c2ccccc21.[Cl-]`, the figures for the MFC (against Candida albicans [9]; in [10]; in the data set with Aspergillus niger [11]) were 500 µg/mL, over 500 µg/mL and over 500 µg/mL, respectively. Moreover, the MBC is over 500 µg/mL with Pseudomonas aeruginosa [1], over 500 µg/mL against Escherichia coli [2], over 500 µg/mL against Bacillus cereus [3] and 50 µg/mL against Staphylococcus aureus [4]. Further, the MIC against Candida albicans [12] was 3.9 µg/mL; in data set [13], 500 µg/mL; against Aspergillus niger [14], over 500 µg/mL; with Escherichia coli [5], over 500 µg/mL; in the data set with Bacillus cereus [6] it was 12.5 µg/mL; in the data set on Staphylococcus aureus [7], 1.95 µg/mL. In addition, in the data set with Pseudomonas aeruginosa [8], the MIC is over 500 µg/mL.
By LD50 is commonly meant the dose expected to kill half of the subjects tested. High values mean a less toxic substance, low ones a more toxic substance. In [15], `CCCCCCCCC[n+]1cccc(-c2nc(-c3ccccc3)c3c(=O)n(CCCCCC)c4ccccc4n23)c1.[I-]` showed an LD50 of 52.5 mg/kg. For the same compound, the values for the MFC (in the data set on Candida albicans [9]; in [10]; against Aspergillus niger [11]) were 500 µg/mL, over 500 µg/mL and over 500 µg/mL, respectively. Besides, the minimum bactericidal concentration (MBC) with Pseudomonas aeruginosa [1] is over 500 µg/mL; in the data set on Escherichia coli [2], over 500 µg/mL; in the data set on Bacillus cereus [3] it was 500 µg/mL; against Staphylococcus aureus [4], 5 µg/mL. For the same compound, the minimum inhibitory concentration (MIC) in the data set on Candida albicans [12] was 500 µg/mL; in data set [13], over 500 µg/mL; in the data set on Aspergillus niger [14] it was over 500 µg/mL; with Escherichia coli [5], over 500 µg/mL; against Bacillus cereus [6], 0.78 µg/mL; with Staphylococcus aureus [7] it was 0.78 µg/mL. The compound further displayed an MIC against Pseudomonas aeruginosa [8] of over 500 µg/mL.
As for `Clc1ccccc1C(c1ccccc1)(c1ccccc1)n1ccnc1` [CLOTRIMAZOLE], the MFC amounted to 0.39 µg/mL (≈ 1.13 µM) against Candida albicans [9] and 3.13 µg/mL (≈ 9.08 µM) in [10]. In addition, the MIC is 0.39 µg/mL (≈ 1.13 µM) against Candida albicans [12] and 3.13 µg/mL (≈ 9.08 µM) in [13].
Turning to `CCCCCCCCCn1c(=O)c2c(-c3ccccc3)nc(-c3ccc[n+](CCCCCCCCC)c3)n2c2ccccc21.[Br-]`, the MFC was 500 µg/mL against Candida albicans [9], over 500 µg/mL in data set [10] and over 500 µg/mL against Aspergillus niger [11]. Also, the MBC is over 500 µg/mL against Pseudomonas aeruginosa [1], over 500 µg/mL against Escherichia coli [2], 500 µg/mL in the data set on Bacillus cereus [3] and 50 µg/mL in the data set with Staphylococcus aureus [4]. Also, the MIC in the data set with Candida albicans [12] is 50 µg/mL; in data set [13] it was 500 µg/mL; with Aspergillus niger [14], over 500 µg/mL; in the data set on Escherichia coli [5] it was over 500 µg/mL; against Bacillus cereus [6], 6.3 µg/mL; in the data set on Staphylococcus aureus [7], 1.5 µg/mL. In the data set with Pseudomonas aeruginosa [8], this compound came in with an MIC of over 500 µg/mL.
In the case of `O=C(O)c1cn(C2CC2)c2cc(N3CCNCC3)c(F)cc2c1=O` [CIPROFLOXACIN], the MBC was found to be 0.5 µg/mL (≈ 1.51 µM) against Pseudomonas aeruginosa [1], 0.5 µg/mL (≈ 1.51 µM) against Escherichia coli [2], 0.25 µg/mL (≈ 0.754 µM) in the data set with Bacillus cereus [3] and 0.25 µg/mL (≈ 0.754 µM) in the data set on Staphylococcus aureus [4]. The MIC against Bacillus cereus [6] and against Staphylococcus aureus [7] was 0.25 µg/mL (≈ 0.754 µM) throughout.
For the compound `C[C@@H]1[C@H](O)[C@@H](C)/C=C/C=C/C=C/C=C/C=C/C=C/C=C/[C@H](O[C@@H]2O[C@H](C)[C@@H](O)[C@H](N)[C@@H]2O)C[C@@H]2O[C@](O)(C[C@@H](O)C[C@@H](O)[C@H](O)CC[C@@H](O)C[C@@H](O)CC(=O)O[C@H]1C)C[C@H](O)[C@H]2C(=O)O` [AMPHOTERICIN B], the LD50 in data set [15] worked out at 27.7 mg/kg. Further, the values for the minimum fungicidal concentration (MFC) (against Candida albicans [9]; in [10]; against Aspergillus niger [11]) were 50 µg/mL (≈ 54.1 µM), 250 µg/mL (≈ 271 µM) and 250 µg/mL (≈ 271 µM), respectively. Also, the MIC with Candida albicans [12] was found to be 0.97 µg/mL (≈ 1.05 µM); in [13], 3.13 µg/mL (≈ 3.39 µM); against Aspergillus niger [14], 20 µg/mL (≈ 21.6 µM).
Take `CCCCCCCCCn1c(=O)c2c(-c3ccccc3)nc(-c3ccc[n+](CCCCCCCCC)c3)n2c2ccccc21.[I-]`: the MFC (in the data set with Candida albicans [9]; in data set [10]; in the data set with Aspergillus niger [11]) was over 500 µg/mL throughout. Further, the MBC was over 500 µg/mL in the data set on Pseudomonas aeruginosa [1], over 500 µg/mL in the data set on Escherichia coli [2], over 500 µg/mL in the data set with Bacillus cereus [3] and 500 µg/mL in the data set on Staphylococcus aureus [4]. The MIC was over 500 µg/mL in the data set with Candida albicans [12]; over 500 µg/mL in data set [13]; over 500 µg/mL in the data set with Aspergillus niger [14]; over 500 µg/mL in the data set with Escherichia coli [5]; 7.8 µg/mL with Bacillus cereus [6]; 7.8 µg/mL against Staphylococcus aureus [7]. This compound also yielded an MIC against Pseudomonas aeruginosa [8] of over 500 µg/mL.
